Activity calls are given as the source filed them. The rule behind the calls is not given here.
Legend:
[1] = Induction of nitric oxide release at 10 uM in presence of Schistosoma mansoni recombinant TGR and NADPH; type: functional
[2] = system: Schistosoma mansoni; assay: Antischistosomal activity against Schistosoma mansoni assessed as parasite killing after 4 hrs; type: functional
Summary of the method: (§1)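 Cultured ex vivo worms were exposed to 10 μM compound. Worm effects were scored by visual examination at time points over a 72 h time-course.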

[3] = Induction of nitric oxide release at 10 uM in presence of cysteine; type: physicochemical
[4] = Induction of nitric oxide release at 10 uM in presence of Schistosoma mansoni recombinant TGR; type: functional
[5] = system: Schistosoma mansoni; assay: Antischistosomal activity against Schistosoma mansoni assessed as induction of parasite mortality after 24 hrs; type: functional; design: concentration or dose not given beside the values; summary of the method: as §1
[6] = system: Schistosoma mansoni; assay: Antischistosomal activity against Schistosoma mansoni assessed as induction of parasite mortality after 72 hrs; type: functional; design: concentration or dose not given beside the values; summary of the method: as §1
[7] = system: Schistosoma mansoni; assay: Antischistosomal activity against Schistosoma mansoni assessed as induction of parasite mortality after 8 hrs; type: functional; design: concentration or dose not given beside the values; summary of the method: as §1
[8] = system: Schistosoma mansoni; assay: Antischistosomal activity against Schistosoma mansoni assessed as induction of parasite mortality after 16 hrs; type: functional; design: concentration or dose not given beside the values; summary of the method: as §1
[9] = system: Schistosoma mansoni; assay: Antischistosomal activity against Schistosoma mansoni assessed as parasite killing after 2 hrs; type: functional, organism-based; summary of the method: as §1
[10] = molecular target: T1, Thioredoxin reductase 1, cytoplasmic (Rattus norvegicus, UniProt O89049); assay: Inhibition of rat recombinant TrxR1 after 10 mins
T1 sequence (O89049 whole entry): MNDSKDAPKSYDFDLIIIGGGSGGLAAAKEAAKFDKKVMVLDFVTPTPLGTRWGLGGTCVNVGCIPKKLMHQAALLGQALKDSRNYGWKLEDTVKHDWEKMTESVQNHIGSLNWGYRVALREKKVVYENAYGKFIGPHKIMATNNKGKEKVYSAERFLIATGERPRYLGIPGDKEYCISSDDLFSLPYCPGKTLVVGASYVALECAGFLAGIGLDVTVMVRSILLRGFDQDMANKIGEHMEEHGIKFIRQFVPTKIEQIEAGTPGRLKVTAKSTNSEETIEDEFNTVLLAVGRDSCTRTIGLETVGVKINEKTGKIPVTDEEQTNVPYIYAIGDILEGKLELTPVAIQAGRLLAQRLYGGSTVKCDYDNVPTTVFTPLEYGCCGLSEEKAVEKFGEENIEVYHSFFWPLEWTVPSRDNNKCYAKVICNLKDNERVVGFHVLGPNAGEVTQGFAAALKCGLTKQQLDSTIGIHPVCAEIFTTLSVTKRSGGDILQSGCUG

[11] = system: Schistosoma mansoni; assay: Antischistosomal activity against Schistosoma mansoni assessed as induction of parasite mortality after 48 hrs; type: functional; design: concentration or dose not given beside the values; summary of the method: as §1
[12] = molecular target: T2, Glutathione reductase, mitochondrial (Homo sapiens, UniProt P00390); assay: Inhibition of human recombinant GR after 15 mins in presence of NADPH
T2 sequence (P00390 whole entry): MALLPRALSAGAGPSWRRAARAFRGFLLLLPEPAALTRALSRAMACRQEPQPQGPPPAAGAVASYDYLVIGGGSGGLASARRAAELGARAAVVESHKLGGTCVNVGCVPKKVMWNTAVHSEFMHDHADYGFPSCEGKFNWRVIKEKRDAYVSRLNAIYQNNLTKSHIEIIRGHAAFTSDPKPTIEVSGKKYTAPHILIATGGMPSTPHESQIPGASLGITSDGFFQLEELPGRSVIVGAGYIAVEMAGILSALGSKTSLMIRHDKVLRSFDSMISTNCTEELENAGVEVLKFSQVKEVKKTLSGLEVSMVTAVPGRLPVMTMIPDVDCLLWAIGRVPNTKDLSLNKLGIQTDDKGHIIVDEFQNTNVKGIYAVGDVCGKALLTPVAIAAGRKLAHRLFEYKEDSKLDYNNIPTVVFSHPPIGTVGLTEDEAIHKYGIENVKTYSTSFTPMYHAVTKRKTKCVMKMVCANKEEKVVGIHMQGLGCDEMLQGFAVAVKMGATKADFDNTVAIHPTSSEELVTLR

[13] = Reactivity with cysteine at 0.1 mM in 0.1M phosphate buffer assessed as amount of compound unreacted by HPLC
[14] = system: Schistosoma mansoni; assay: Antischistosomal activity against Schistosoma mansoni assessed as induction of parasite sluggish movement after 16 hrs; type: functional, organism-based; summary of the method: as §1
[15] = molecular target: T3, Thioredoxin glutathione reductase (Schistosoma mansoni, UniProt Q962Y6); assay: Inhibition of Schistosoma mansoni TGR
T3 sequence (Q962Y6 whole entry): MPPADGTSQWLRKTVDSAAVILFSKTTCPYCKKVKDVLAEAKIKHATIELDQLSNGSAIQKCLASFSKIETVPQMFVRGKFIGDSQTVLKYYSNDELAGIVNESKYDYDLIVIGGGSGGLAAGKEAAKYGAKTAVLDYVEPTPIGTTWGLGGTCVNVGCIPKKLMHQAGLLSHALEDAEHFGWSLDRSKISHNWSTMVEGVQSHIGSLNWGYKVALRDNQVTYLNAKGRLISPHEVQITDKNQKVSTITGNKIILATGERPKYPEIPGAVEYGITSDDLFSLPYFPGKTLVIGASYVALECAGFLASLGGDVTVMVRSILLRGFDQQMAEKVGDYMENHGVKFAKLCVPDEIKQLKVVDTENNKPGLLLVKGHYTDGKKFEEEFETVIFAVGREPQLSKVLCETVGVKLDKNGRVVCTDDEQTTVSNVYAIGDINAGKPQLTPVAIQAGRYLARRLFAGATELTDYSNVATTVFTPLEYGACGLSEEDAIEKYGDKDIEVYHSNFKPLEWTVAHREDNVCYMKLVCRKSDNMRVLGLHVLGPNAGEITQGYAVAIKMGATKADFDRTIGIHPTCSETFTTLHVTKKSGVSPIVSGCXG

[16] = Metabolic stability in human liver microsomes assessed as compound remaining over 60 mins in absence of NADPH; type: ADME, Microsome; settings: read-out: Stability

| SMILES | Activity [1] | Activity [2] | Activity [3] | Activity [4] | Activity [5] | Activity [6] | Activity [7] | Activity [8] | Activity [9] | IC50 [10] | Activity [11] | IC50 [12] | Activity [13] | Activity [14] | IC50 [15] | remaining at 1 h [16] |
| --- | --- | --- | --- | --- | --- | --- | --- | --- | --- | --- | --- | --- | --- | --- | --- | --- |
| COc1cccc(-c2no[n+]([O-])c2C#N)c1 | 9% | inactive | 52% | 2% | 7% | 20% | inactive | inactive | inactive | > 400 µM | 12% | > 50 µM | – | – | – | – |
| N#Cc1c(-c2cccc(C(F)(F)F)c2)no[n+]1[O-] | 20% | inactive | 78% | 2% | 54% | 100% | 7% | 25% | inactive | 250 µM | 100% | > 50 µM | – | – | – | – |
| Cc1ccc(-c2no[n+]([O-])c2C#N)cc1 | 15% | inactive | 58% | 1% | 50% | 70% | inactive | 15% | inactive | > 400 µM | 55% | > 50 µM | – | – | – | – |
| N#Cc1c(-c2ccc(C(F)(F)F)cc2)no[n+]1[O-] | 22% | inactive | 80% | 2% | 64% | 100% | 12% | 20% | inactive | < 12.5 µM | 80% | 45.3 µM | – | – | – | – |
| N#Cc1nonc1-c1ccccc1 | 3% | – | 7% | < 1% | – | – | – | – | – | – | – | – | – | – | – | – |
| [O-][n+]1onc(-c2ccccc2)c1CO | – | – | – | – | – | – | – | – | – | > 400 µM | – | > 50 µM | – | – | – | – |
| N#Cc1c(-c2ccc(F)cc2)no[n+]1[O-] | 13% | inactive | 50% | < 1% | 72% | 100% | 5% | 15% | inactive | 300 µM | 100% | > 50 µM | – | – | – | – |
| N#Cc1no[n+]([O-])c1-c1ccccc1 | 5% | – | 10% | < 1% | – | – | – | – | – | – | – | – | Active | – | – | – |
| COc1cc(-c2no[n+]([O-])c2C#N)cc(OC)c1OC | 8% | inactive | 20% | < 1% | 40% | 75% | 7% | – | inactive | 150 µM | 70% | > 50 µM | – | Active | – | – |
| N#Cc1c(C(=O)c2cccs2)no[n+]1[O-] | – | inactive | – | – | inactive | inactive | inactive | inactive | inactive | – | inactive | – | Active | – | 0.063 µM | – |
| NC(=O)c1c(-c2ccccc2)no[n+]1[O-] | – | inactive | – | – | 60% | 100% | 12% | 27% | inactive | > 400 µM | 100% | > 50 µM | – | – | 17.8 µM | – |
| COc1ccc(-c2no[n+]([O-])c2C#N)cc1 | 10% | inactive | 55% | 2% | 29% | 100% | inactive | 10% | inactive | > 400 µM | 60% | > 50 µM | – | – | – | – |
| N#Cc1c(-c2cccc(O)c2)no[n+]1[O-] | – | inactive | – | – | inactive | inactive | – | inactive | inactive | – | inactive | – | – | – | – | – |
| O=C(c1cccs1)c1no[n+]([O-])c1C(=O)c1cccs1 | – | inactive | – | – | inactive | inactive | inactive | inactive | inactive | – | inactive | – | Active | – | 0.04 µM | – |
| O=C(O)c1c(-c2ccccc2)no[n+]1[O-] | 7% | inactive | 10% | 2% | inactive | inactive | inactive | inactive | inactive | > 400 µM | inactive | > 50 µM | – | – | 0.63 µM | – |
| N#Cc1c(-c2ccc(Cl)cc2)no[n+]1[O-] | 16% | inactive | 61% | 2% | 42% | 100% | inactive | – | inactive | > 400 µM | 60% | > 50 µM | – | Active | – | – |
| N#Cc1c(-c2cccc([N+](=O)[O-])c2)no[n+]1[O-] | 16% | inactive | 72% | 2% | 10% | 21% | inactive | – | inactive | 150 µM | 15% | > 50 µM | – | Active | – | – |
| N#Cc1c(-c2ccco2)no[n+]1[O-] | 16% | inactive | 60% | 2% | 70% | 100% | 10% | 40% | inactive | 350 µM | 100% | > 50 µM | – | – | 2.8 µM | – |
| COc1ccccc1-c1no[n+]([O-])c1C#N | – | inactive | – | – | 40% | 60% | – | 11% | inactive | – | 50% | – | – | – | – | – |
| N#Cc1c(-c2cccc(Br)c2)no[n+]1[O-] | 19% | inactive | 70% | 2% | 100% | 100% | 20% | 39% | inactive | 150 µM | 100% | > 50 µM | – | – | – | – |
| N#Cc1c(-c2csc(-c3no[n+]([O-])c3C#N)c2)no[n+]1[O-] | – | – | – | – | – | – | – | – | inactive | – | – | – | – | – | – | 52% |

From ChEMBL document CHEMBL1155233, “Structure mechanism insights and the role of nitric oxide donation guide the development of oxadiazole-2-oxides as therapeutic agents against schistosomiasis” (J Med Chem, 2009)
